From PubChem
Sampled rows, rich in hits. Any-hit rate of the full collection: about 1.9%.
ASAP1 GAP inh = blocks human ASAP1-stimulated Arf1 GTP hydrolysis. GDP FP detection. inhibition, % at 16.5 µM. AID 624377. Q9ULH1. 0.19% of 360,000 active; in the data active = inhibition above about 25%
Efflux pump inh = inhibitors of Candida antifungal efflux pumps expressed in yeast | S. cerevisiae Candida pump triplex, Nile Red efflux | inhibition, % at 10 µM | 0.44% of 330,000 active;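 active = plate passing quality check with inhibition over a set limit, or well fluorescence over plate mean plus 4 SD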;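 also: Nile Red retained in pooled yeast measured as flow cytometry median fluorescence; higher means more Nile Red kept so more efflux inhibition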
ARFGAP1 inh = inhibits rat ARF GTPase activating protein 1; inhibition, % at 16.5 µM; Q62848; Arfgap1-stimulated ARF1 GTP hydrolysis, GDP FP detection; 0.26% of 360,000 active;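 active = inhibition above a per-plate limit, mean inhibition of low control wells plus 3 SD, cut at about 25% in these data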
Target sequence (Q62848 1-136 limits assumed): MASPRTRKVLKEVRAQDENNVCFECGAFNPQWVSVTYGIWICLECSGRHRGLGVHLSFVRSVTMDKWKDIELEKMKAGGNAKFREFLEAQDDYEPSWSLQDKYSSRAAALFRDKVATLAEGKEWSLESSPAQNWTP
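Material: rat Arfgap1 GAP domain (His6, aa 1-136), purified enzyme. Also added: human ARF1(Δ1-17)-GTP substrate. Compound dosing: 16.5 µM single point, 1.26% DMSO. Timing: enzyme reaction 120 min at 25 °C after 20 min preincubation. Signal: GDP detection by fluorescence polarization. Read-out basis: percent inhibition of GAP-stimulated GDP formation, scaled between DMSO and no-Arfgap1 medians.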
FGF22 binding = binders of recombinant human FGF22 by thermal shift. SYPRO orange fluorescence; percent of sucrose octasulfate shift, DMSO zero. activity (Tm shift, normalised), % at 9.99 µM. 1.5% of 340,000 active;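 active = mean Tm shift, scaled 0 neutral to 100 positive control, at about 1.3% or above, every replicate too, limit read from the data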
Rtt109 HAT inh = inhibitors of Candida albicans Rtt109/Vps75 histone acetyltransferase; 0.16% of 330,000 active; inhibition, % at 34.9 µM; purified Rtt109/Vps75, ThioGlo CoA-SH fluorescence, 4 h; Q5AAJ8;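 active = inhibition of at least 50% in every replicate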
Target sequence (Q5AAJ8 whole entry, looked up): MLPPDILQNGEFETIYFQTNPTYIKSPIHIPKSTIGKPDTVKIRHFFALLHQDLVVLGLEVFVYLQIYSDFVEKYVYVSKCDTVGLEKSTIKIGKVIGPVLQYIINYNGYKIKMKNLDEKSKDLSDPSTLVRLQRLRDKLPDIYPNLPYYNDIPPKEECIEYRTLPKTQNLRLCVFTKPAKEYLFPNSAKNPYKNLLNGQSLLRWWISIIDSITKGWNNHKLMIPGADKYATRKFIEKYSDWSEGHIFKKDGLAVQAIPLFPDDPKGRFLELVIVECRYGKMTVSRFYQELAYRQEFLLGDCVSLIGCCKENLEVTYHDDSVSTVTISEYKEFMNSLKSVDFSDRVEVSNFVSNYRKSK
ARFGAP1 inh conf = confirmation of rat ARFGAP1 inhibitors. shares compounds with ARFGAP1 inh. ARFGAP1-stimulated ARF1 GTP hydrolysis, GDP tracer FP. inhibition, % at 16.5 µM. 30% of 890 active;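 active = average inhibition over triplicates above the hit cutoff set in the earlier primary screen, cut at about 25% in these data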
Hits are given with their value; - = inactive; . = no result given; + = active, no number.

SMILES	ASAP1 GAP inh	Efflux pump inh	ARFGAP1 inh	FGF22 binding	Rtt109 HAT inh	ARFGAP1 inh conf
CC(=O)Nc1ccc(NC(=O)c2cc(=O)c3ccc(C)cc3o2)cc1	-	-	-	-	-	.
Cc1nnc2ccc(-c3cccc(NC(=O)c4ccc(Cl)nc4)c3)nn12	-	-	27	-	-	-
CC(Nc1nc(-c2ccncc2)nc2ccccc12)c1ccccc1 (stereo unspecified)	-	-	-	-	-	.
CC1CC(C)CN(C(=O)COC(=O)c2cc3ccccc3cc2O)C1 (stereo unspecified)	-	-	37	.	-	32
CCCN(CCC)S(=O)(=O)c1cccc(C(=O)Nc2ccc3c(c2)OCO3)c1	-	-	47	.	-	-
O=C(Oc1cccnc1)c1ccccc1[N+](=O)[O-]	-	-	25	-	-	-
C[C@H](CO)N1C[C@H](C)[C@@H](CN(C)S(=O)(=O)c2cn(C)cn2)OCc2cnnn2CCCC1=O	-	.	51	-	.	-
CS(=O)(=O)N1CCN(C(=O)COc2ccccc2)CC1	-	-	25	-	-	-
COc1ccccc1NC(=O)C12CC3CC(C1)CC(c1ccc(C)cc1)(C3)C2	-	-	-	.	-	.
COC(=O)c1ccc(/C=N/NC(=O)CC(=O)NCc2cccnc2)cc1	-	-	-	.	-	.
COc1ccc2[nH]cc(C=O)c2c1	-	-	-	.	-	.
CCOc1ccc(OCCCCNC(C)(C)C)cc1	-	-	-	-	.	.
C[C@@H]1CN([C@@H](C)CO)C(=O)c2cc(NC(=O)c3ccncc3)ccc2O[C@H]1CN(C)S(=O)(=O)c1ccc(F)cc1	.	.	.	-	.	.
C[C@@H]1CN([C@@H](C)CO)C(=O)CCCn2nncc2CO[C@H]1CN(C)S(=O)(=O)c1cn(C)cn1	-	.	-	-	.	.
CCN(CC)CC(=O)Nc1ccc(C)cc1C(=O)c1ccccc1	-	-	-	-	-	.
CCCC(=O)N1CCCC1(C)C(=O)Nc1ccc(-n2cccc2)cc1 (stereo unspecified)	-	.	25	-	.	-
Cn1c(-c2ccc3c(c2)OCO3)cc(=O)c2ccccc21	-	-	-	-	-	.
Cc1ccccc1NC(=O)Cc1nc(COC(=O)c2cc([N+](=O)[O-])ccc2N)cs1	-	-	29	-	-	-
Cc1c(C(=O)NN)nn(-c2ccc(Cl)cc2)c(=O)c1C#N	-	-	25	-	-	-
CCOc1ccc(NC(=S)Nc2ccc3nsnc3c2)cc1	-	-	26	.	-	-
C[C@@H]1CN([C@H](C)CO)S(=O)(=O)c2ccc(-c3ccc(F)cc3)cc2O[C@H]1CN(C)C(=O)Nc1ccccc1F	.	.	.	-	.	.
C[C@H]1CN([C@@H](C)CO)C(=O)c2cccc(NC(=O)CCCCCC(=O)Nc3ccccc3N)c2O[C@H]1CN(C)Cc1ccncc1	.	.	.	-	.	.
Brc1ccc(-c2noc3c2-c2nc(-c4ccccc4)sc2CC3)cc1	-	-	27	-	-	-
COc1ccc(NC(=O)NNC(=O)COc2ccc3cc(Br)ccc3c2)cc1OC	-	-	51	-	-	85
COc1ccc(NC(=O)c2ccc3c(=O)n(-c4ccc(OC)cc4OC)c(=S)[nH]c3c2)cc1	-	-	-	-	-	.
SMILES	ASAP1 GAP inh	Efflux pump inh	ARFGAP1 inh	FGF22 binding	Rtt109 HAT inh	ARFGAP1 inh conf
Cc1cccc(Nc2nc(-c3ccc4c(c3)OCCO4)cs2)c1	-	-	26	.	-	-
CN(CC(=O)Nc1ccc(Cl)cc1)C(=O)CCc1ccccc1	-	-	-	-	-	.
Cc1ncsc1C(=O)N1N=C2/C(=C/c3ccccc3)CCCC2C1c1ccccc1 (stereo unspecified)	-	-	30	.	-	-
O=C1CC(Cc2ccccc2)C(=O)N1Cc1ccco1 (stereo unspecified)	.	-	.	.	-	.
COc1ccc(O)c(/C=N/Nc2nc(Nc3ccccc3)nc(-n3nc(C)cc3C)n2)c1	-	-	39	.	-	-
NS(=O)(=O)c1ccc(NC(=O)CSc2ccccc2)cc1	-	-	-	-	-	.
Cc1ccccc1Nc1ncccc1C(=O)N1CCOCC1	-	-	-	.	-	.
CCCC(=O)Nc1ccc(NC(=S)NC(=O)c2cccs2)cc1	-	-	-	-	.	.
CCCc1cc(=O)[nH]c(SCC(=O)N2CCN(S(=O)(=O)c3ccc4ccccc4c3)CC2)n1	-	-	25	.	-	-
CC(=O)OCC1=C(C(=O)O)N2C(=O)C(NC(=O)C(C)Cn3nc(C)c(Cl)c3C)C2SC1 (stereo unspecified)	-	-	-	-	-	.
O=C(CNC(=O)c1ccc(Br)o1)Nc1cccc(-c2cnc3ccccc3n2)c1	-	-	25	.	-	-
CC(=O)C1=C(O)C(=O)N(c2ccc(O)cc2)C1c1ccc(Cl)cc1 (stereo unspecified)	-	-	-	-	-	.
Cc1cc(Br)cn2c(Cc3ccccc3)c(C3CCCCC3)nc12	-	.	155	-	.	-
Cc1c(C)n(-c2ccccc2)c2ncnc(NCCN(C)C)c12	-	-	25	-	-	-
COc1ccc(NC2=C(NCCO)C(=O)c3ccccc3C2=O)cc1	-	-	28	-	-	-
CCOC(=O)CNC(=O)c1c(C)nn(C)c1Cl	-	-	25	.	-	-
COC(=O)CCC(=O)c1ccc(OC)c(Cl)c1	.	-	.	.	.	.
O=S(=O)(Nc1ccccc1O)c1cccc2cccnc12	-	-	-	-	-	.
CCn1nc(NC(=O)c2cccnc2)c2cc3ccccc3nc21	-	-	27	.	-	-
CC(=O)OC(C(=O)Nc1nncs1)c1ccccc1 (stereo unspecified)	-	.	-	-	.	.
C[C@@H]1CCCCO[C@@H](CN(C)C(=O)CCC(F)(F)F)[C@H](C)CN([C@@H](C)CO)C(=O)c2cc(NC(=O)C3CCCCC3)ccc2O1	.	.	.	-	.	.
O=S(=O)(c1ccc2[nH]c3c(c2c1)CCCC3)N1CCCCC1	-	-	-	-	-	.
Cc1ccc(S(=O)(=O)O/N=C2\CCCc3ccccc32)cc1	-	-	-	.	-	.
Cc1nc(NC(=O)COC(=O)c2ccc(CO)cc2)c(Cl)cc1Cl	-	-	-	-	-	.
Cc1ccc(C(=O)Nc2cnc3ccccc3c2)cc1	-	-	-	.	-	.
SMILES	ASAP1 GAP inh	Efflux pump inh	ARFGAP1 inh	FGF22 binding	Rtt109 HAT inh	ARFGAP1 inh conf
OC(c1ccc(-c2ccccc2)cc1)c1ncc(-c2ccc(C(F)(F)F)cc2)[nH]1 (stereo unspecified)	-	.	39	-	.	-
CC1CC(C)CN(S(=O)(=O)CC23CCC(CC2=O)C3(C)C)C1 (stereo unspecified)	-	-	25	-	-	-
O=C(CNS(=O)(=O)c1ccc(F)cc1)Nc1ccc(C(F)(F)F)cc1	-	-	-	.	-	.
C=CCn1c(SCC(=O)N2CCOCC2)nc(O)cc1=O	-	-	-	.	-	.
CCOC(=O)C(C)(C)N(Cc1cccc(C)c1)S(=O)(=O)c1cccc([N+](=O)[O-])c1	-	-	35	.	-	-
CC1(C(=O)O)COC(c2ccc(Cl)cc2)OC1 (stereo unspecified)	-	-	-	-	-	.
